Experimental data collected from several papers.
Lines come from different studies, so protocols differ.
Target: Cyclin-dependent kinase 13 (CDK13, Homo sapiens, UniProt Q14004)

Structure (SMILES) | assay | setting | remaining binding [%]
N#CC1(c2ccccn2)CCN(Cc2cc(C(=O)N3CCCC3)c(=O)n3ccccc23)CC1 | cell-free assay, competition with immobilised ligand | 1 µM | 100
c1cncc(-c2cccc(Nc3nccc(NC4CCCCC4)n3)c2)c1 | binding, competition with immobilised ligand | 10 µM | 100
COc1cnc(Nc2cccc(S(N)(=O)=O)c2)nc1N1CCN(c2ccccc2)CC1 | binding, competition with immobilised ligand | 1 µM | 21
Cc1cnc(Nc2ccc(C(=O)N3CCC(N4CCCC4)CC3)cc2)nc1-c1cc2ccccc2s1 | binding, competition with immobilised ligand | 1 µM | 50
COCCOc1nc(-c2ccc(Cl)nc2)nc2c1CN(C(=O)c1ncn3ccccc13)CC2 | cell-free assay, competition with immobilised ligand | 0.1 µM | 100
CN(CCCC(F)(F)F)c1nccc(-c2cnn3ncccc23)n1 | binding | 1 µM | 100
O=C(c1ccc(Nc2nccc(-c3cc4ccccc4s3)n2)cc1)N1CCC(N2CCCC2)CC1 | binding, competition with immobilised ligand | 1 µM | 92
CN(C)c1ncc(F)c(-c2cnn3ncccc23)n1 | binding | 1 µM | 96
CN(C)C(=O)Cn1cc(-c2nc([C@@](C)(c3ccc(-c4cnc(N)nc4)cc3)C3CC3)no2)cn1 | cell-free assay, competition with immobilised ligand | 1 µM | 83
CN(c1nccc(-c2cnn3ncccc23)n1)C1CC1 | binding | 1 µM | 100
O=C(c1ccc(Nc2ncc(Cl)c(-c3cc4ccccc4s3)n2)cc1)N1CCC(N2CCCC2)CC1 | binding, competition with immobilised ligand | 1 µM | 36
O=C(Nc1cccnn1)N1CC(C/C=C/c2cncc(Oc3ccc(C(F)(F)F)cn3)n2)C1 | cell-free assay, competition with immobilised ligand | 1 µM | 98
CC1CCCN1c1nccc(-c2cnn3ncccc23)n1 (stereo not shown) | binding | 1 µM | 100
FC(F)(F)Oc1cccc(-c2cnc3ccc(-c4ccncc4)nn23)c1 | cell-free assay, competition with immobilised ligand | 5 µM | 99
N[C@H]1CCN(c2nccc(-c3cnn4ncccc34)n2)C1 | binding | 1 µM | 64
O=C(O)[C@H]1[C@H](Cn2nnc3ccccc3c2=O)CC[C@@H]1C(=O)c1ccc(OCCC2CCOCC2)cc1 | cell-free assay, competition with immobilised ligand | 1 µM | 93
C[C@@H]1CCN(c2nccc(-c3cnn4ncccc34)n2)C1 | binding | 1 µM | 72
Cc1c(C(=O)O)cc(-c2ccc(C3CCNCC3)cc2)c2ccc(-c3ccc(C(F)(F)F)cc3)cc12 | binding, competition with immobilised ligand | 1 µM | 100
O=C(Nc1c[nH]nc1C(=O)NC1CCNCC1)c1cc(F)cc(F)c1 | binding, competition with immobilised ligand | 1 µM | 100
